From ChEMBL document CHEMBL2010652, “Synthesis and evaluation of analogues of estrone-3-O-sulfamate as potent steroid sulfatase inhibitors” (Bioorg Med Chem, 2012) come the findings set out here.

Structures are written as SMILES.

In general, inhibition refers to how much of the control response was suppressed. A lower inhibition goes with a response near the control. In general, inhibition in vivo refers to the relative decrease from the control value, in per cent. Lower therefore signals little suppression. As usually defined, the IC50 is the concentration at which inhibition is half-maximal. A low value points to greater potency in that assay.

In one test the target is T1, Steryl-sulfatase (Homo sapiens) (UniProt P08842).
T1 sequence (whole entry): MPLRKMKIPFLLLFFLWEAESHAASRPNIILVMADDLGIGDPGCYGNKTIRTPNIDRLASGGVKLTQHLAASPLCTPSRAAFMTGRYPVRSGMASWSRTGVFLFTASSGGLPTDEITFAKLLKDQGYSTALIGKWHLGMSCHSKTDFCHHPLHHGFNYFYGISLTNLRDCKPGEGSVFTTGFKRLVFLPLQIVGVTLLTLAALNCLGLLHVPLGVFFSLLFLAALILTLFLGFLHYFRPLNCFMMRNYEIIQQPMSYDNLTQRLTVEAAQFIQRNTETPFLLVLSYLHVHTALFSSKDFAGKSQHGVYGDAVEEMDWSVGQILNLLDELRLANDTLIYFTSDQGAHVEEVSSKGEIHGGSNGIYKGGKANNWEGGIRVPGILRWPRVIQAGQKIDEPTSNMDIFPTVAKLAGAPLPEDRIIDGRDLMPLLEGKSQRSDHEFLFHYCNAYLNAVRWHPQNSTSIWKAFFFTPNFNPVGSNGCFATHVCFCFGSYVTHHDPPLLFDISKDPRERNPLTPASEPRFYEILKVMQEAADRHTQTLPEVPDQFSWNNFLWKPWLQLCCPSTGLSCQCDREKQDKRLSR
In words: Inhibition of steroid sulfatase in human MCF7 cells using [3H]E1S as substrate at 10 uM after 20 hrs by scintillation spectrometry. The test is classed as cell-based.
Conditions: not given
A digest of the protocol: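 Intact MCF-7 monolayers exposed to inhibitor with [3H]E1S (5 pmol, 60 Ci/mmol) in serum-free minimal essential medium, 20 h at 37 °C. Product estrone split from E1S by toluene partition, with [14C]estrone as recovery marker. 3H and 14C counted by scintillation. E1S hydrolysed calculated from 3H counts, corrected for volumes and 14C recovery, and from substrate specific activity.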
Turning to `C=CCc1cc2c(c(CC=C)c1OS(N)(=O)=O)CC[C@@H]1[C@@H]2CC[C@]2(C)C(=O)CC[C@@H]12`, the inhibition is less than 10%.
On the same count and under the same terms, next, `CCCc1cc2c(c(CCC)c1OS(N)(=O)=O)CC[C@@H]1[C@@H]2CC[C@]2(C)C(=O)CC[C@@H]12`: less than 10%; `CCCc1c(OS(N)(=O)=O)ccc2c1CC[C@@H]1[C@@H]2CC[C@]2(C)C(=O)CC[C@@H]12`: less than 10%.

The test system of another test is Rattus norvegicus. The experiment in a line: Inhibition of steroid sulfatase in rat liver at 10 mg/kg, sc. The test is classed as functional. As to conditions: route subcutaneous.
The compound `C[C@]12CC[C@@H]3c4ccc(OS(N)(=O)=O)cc4CC[C@H]3[C@@H]1CCC2=O` [EMATE] yielded an inhibition in vivo at 10 mg/kg of 99%.

The subject of another test is Rattus norvegicus. The experiment in a line: Inhibition of steroid sulfatase in rat liver at 10 mg/kg, po.
Conditions: not given
The test is classed as functional.
Compound `C[C@]12CC[C@@H]3c4ccc(OS(N)(=O)=O)cc4CC[C@H]3[C@@H]1CCC2=O` [EMATE] yielded an inhibition in vivo at 10 mg/kg of 99%.

Another test deals with T2, Steryl-sulfatase (Homo sapiens, UniProt P08842).
T2 sequence (P08842 whole entry): T1 sequence (whole entry)
Conditions: not given
For `C=CCc1cc2c(c(CC=C)c1OS(N)(=O)=O)CC[C@@H]1[C@@H]2CC[C@]2(C)C(=O)CC[C@@H]12`, the IC50 is more than 10000 nM.
The compound `C[C@]12CC[C@@H]3c4cc([N+](=O)[O-])c(OS(N)(=O)=O)cc4CC[C@H]3[C@@H]1CCC2=O` showed an IC50 of 70 nM.
The same measure, in the same setting: then `C[C@]12CC[C@@H]3c4cc(C(F)F)c(OS(N)(=O)=O)cc4CC[C@H]3[C@@H]1CCC2=O`, with 0.1 nM.
Take `C[C@]12CC[C@@H]3c4cc(F)c(OS(N)(=O)=O)cc4CC[C@H]3[C@@H]1CCC2=O`: 5.6 nM corresponded to half-maximal inhibition (IC50).
On the same count and under the same terms, then `Cc1cc2c(cc1OS(N)(=O)=O)CC[C@@H]1[C@@H]2CC[C@]2(C)C(=O)CC[C@@H]12`, with more than 10000 nM; and `C[C@]12CC[C@@H]3c4cc5c(cc4CC[C@H]3[C@@H]1CCC2=O)OS(=O)(=O)N5`, with more than 10000 nM; and `C[C@]12CC[C@@H]3c4cc(C#N)c(OS(N)(=O)=O)cc4CC[C@H]3[C@@H]1CCC2=O`, with 5.2 nM.
`C[C@]12CC[C@@H]3c4cc(Cl)c(OS(N)(=O)=O)cc4CC[C@H]3[C@@H]1CCC2=O`: it took 3.4 nM to reach half-maximal inhibition (IC50).
`CCCc1cc2c(cc1OS(N)(=O)=O)CC[C@@H]1[C@@H]2CC[C@]2(C)C(=O)CC[C@@H]12` gave an IC50 of 2900 nM.
On the same count and under the same terms, then `C[C@]12CC[C@@H]3c4ccc(OS(N)(=O)=O)cc4CC[C@H]3[C@@H]1CCC2=O` [EMATE], with 18 nM.
Same read-out and setting: then `CN1c2cc3c(cc2OS1(=O)=O)CC[C@@H]1[C@@H]3CC[C@]2(C)C(=O)CC[C@@H]12`, with more than 10000 nM; and `C[C@]12CC[C@@H]3c4ccc(OS(N)(=O)=O)c(Br)c4CC[C@H]3[C@@H]1CCC2=O`, with 1200 nM; and `CCCc1cc2c(c(CCC)c1OS(N)(=O)=O)CC[C@@H]1[C@@H]2CC[C@]2(C)C(=O)CC[C@@H]12`, with more than 10000 nM.
Still for that read-out and setting: then `CCc1cc2c(cc1OS(N)(=O)=O)CC[C@@H]1[C@@H]2CC[C@]2(C)C(=O)CC[C@@H]12`, with 820 nM.
The compound `C[C@]12CC[C@@H]3c4ccc5c(c4CC[C@H]3[C@@H]1CCC2=O)NS(=O)(=O)O5` returned an IC50 of more than 10000 nM.
On to `C[C@@]12CCC[C@H]1[C@@H]1CCc3cc(OS(N)(=O)=O)ccc3[C@H]1CC2`, for which the IC50 stood at 199 nM.
The same measure, in the same setting: next, `C=CCc1cc2c(cc1OS(N)(=O)=O)CC[C@@H]1[C@@H]2CC[C@]2(C)C(=O)CC[C@@H]12`: 2500 nM; `C[C@]12CC[C@@H]3c4ccc(OS(N)(=O)=O)c([N+](=O)[O-])c4CC[C@H]3[C@@H]1CCC2=O`: 0.8 nM; `CCCc1c(OS(N)(=O)=O)ccc2c1CC[C@@H]1[C@@H]2CC[C@]2(C)C(=O)CC[C@@H]12`: more than 10000 nM.

For a further test, the target named is T1, Steryl-sulfatase (Homo sapiens). As to conditions: MCF7, 0.01 uM.
Consider `C[C@@]12CCC[C@H]1[C@@H]1CCc3cc(OS(N)(=O)=O)ccc3[C@H]1CC2`, for which the inhibition amounted to 97%.

Another test has as its target T2, Steryl-sulfatase. In words: Inhibition of steroid sulfatase in human MCF7 cells using [3H]E1S as substrate after 20 hrs by scintillation spectrometry.
Conditions: not given
The test is classed as cell-based. A digest of the protocol:
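Intact MCF-7 monolayers incubated 20 h at 37 °C with [3H]E1S (5 pmol, 7 × 10^5 dpm) in serum-free minimal essential medium, with or without inhibitor (0.1–10 range). Estrone product separated from E1S by toluene partition; [14C]estrone corrected procedural losses. 3H/14C counted by scintillation; E1S hydrolysed calculated from 3H counts and substrate specific activity; IC50 derived.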
`C[C@]12CC[C@@H]3c4cc([N+](=O)[O-])c(OS(N)(=O)=O)cc4CC[C@H]3[C@@H]1CCC2=O`: 8.3 nM corresponded to half-maximal inhibition (IC50). In other words, the single-digit nanomolar range.
Same read-out and setting: next, `C[C@]12CC[C@@H]3c4cc(F)c(OS(N)(=O)=O)cc4CC[C@H]3[C@@H]1CCC2=O`: 0.62 nM; `C[C@]12CC[C@@H]3c4cc(C#N)c(OS(N)(=O)=O)cc4CC[C@H]3[C@@H]1CCC2=O`: 1.2 nM; `C[C@]12CC[C@@H]3c4cc(Cl)c(OS(N)(=O)=O)cc4CC[C@H]3[C@@H]1CCC2=O`: 0.44 nM.
`CCCc1cc2c(cc1OS(N)(=O)=O)CC[C@@H]1[C@@H]2CC[C@]2(C)C(=O)CC[C@@H]12`: the IC50 came out at 236 nM.
On the same count and under the same terms, next, `C[C@]12CC[C@@H]3c4cc(Br)c(OS(N)(=O)=O)cc4CC[C@H]3[C@@H]1CCC2=O`: 0.11 nM.
Still for that read-out and setting: then `C[C@]12CC[C@@H]3c4ccc(OS(N)(=O)=O)cc4CC[C@H]3[C@@H]1CCC2=O` [EMATE], with 0.83 nM; and `C[C@]12CC[C@@H]3c4ccc(OS(N)(=O)=O)c(Br)c4CC[C@H]3[C@@H]1CCC2=O`, with 42 nM; and `C[C@]12CC[C@@H]3c4cc(I)c(OS(N)(=O)=O)cc4CC[C@H]3[C@@H]1CCC2=O`, with 0.81 nM.
Compound `C=CCc1cc2c(cc1OS(N)(=O)=O)CC[C@@H]1[C@@H]2CC[C@]2(C)C(=O)CC[C@@H]12` showed an IC50 of 37 nM.
`C[C@]12CC[C@@H]3c4ccc(OS(N)(=O)=O)c([N+](=O)[O-])c4CC[C@H]3[C@@H]1CCC2=O` returned an IC50 of 0.01 nM.

For the next test, the system named is Rattus norvegicus. In words: Inhibition of steroid sulfatase in rat liver at 10 mg/kg, po administered as single dose measured up to 7 days. The test is classed as functional. As to conditions: 168 h.
`C[C@]12CC[C@@H]3c4ccc(OS(N)(=O)=O)cc4CC[C@H]3[C@@H]1CCC2=O` [EMATE]: the inhibition in vivo at 10 mg/kg was more than 95%.

The test system of another test is Rattus norvegicus. In words: Inhibition of steroid sulfatase in rat liver at 10 mg/kg, sc administered as single dose measured up to 7 days. The test is classed as functional. As to conditions: 168 h, route subcutaneous.
The compound `C[C@]12CC[C@@H]3c4ccc(OS(N)(=O)=O)cc4CC[C@H]3[C@@H]1CCC2=O` [EMATE] yielded an inhibition in vivo at 10 mg/kg of more than 95%.
